# From ChEMBL document CHEMBL1131528, “Effect of steroids on DNA synthesis in an in vitro replication system: initial quantitative structure-activity relationship studies and construction of a non-estrogen receptor pharmacophore” (J Med Chem, 1998)
# Test system: Nucleic Acid
# Assay: (§1) The compound was tested in vitro for its ability to initiate DNA replication
# Assay type: functional
# Conditions: Homo sapiens
# Summary of the method: (§2)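 Steroid dissolved in 100% ethanol, diluted with water (final ethanol ≤0.1%), tested at 10 nM in a HeLa cell extract in vitro replication system (extracts estrogen and progesterone receptor-negative) with plasmid template pX24 (hamster DHFR origin) or 30.4 (random human cDNA fragment). Compound preincubated with template DNA and precursor nucleotides, then remaining components added to start replication. DNA purified; synthesis measured by DpnI resistance assay with phosphoimager densitometry; expressed as % of untreated control, mean ± SD of at least two experiments.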
row,Structure (SMILES),DNA
1,"C[C@]12CC[C@@H]3c4ccc(O)c(O)c4CCC3[C@@H]1CC[C@@H]2O (single isomer, unassigned)",53%
2,C[C@]12CC[C@@H]3c4ccc(O)cc4CC[C@H]3[C@@H]1C[C@H](O)[C@H]2O,200%
3,C[C@]12CC[C@@H]3c4ccc(O)cc4CC[C@H]3[C@@H]1C[C@@H](O)[C@@H]2O,144%
4,"C[C@]12CC[C@@H]3c4cc(O)c(O)cc4CCC3[C@@H]1CC[C@@H]2O (single isomer, unassigned)",52%
5,"C[C@]12CC[C@H]3C(CCC4=CC(=O)CC[C@@]43C)[C@@H]1CC[C@@H]2O (single isomer, unassigned)",72%
6,C[C@]12CC[C@@H]3c4ccc(O)cc4CC[C@H]3[C@@H]1C[C@@H](O)[C@H]2O,103%
7,C[C@]12CC[C@@H]3c4ccc(O)cc4CC[C@H]3[C@@H]1CC(=O)[C@@H]2O,99%

# Test system: Nucleic Acid
# Assay: as §1
# Assay type: nucleic-acid assay
# Conditions: Homo sapiens
# Summary of the method: as §2
row,Structure (SMILES),DNA
1,C[C@]12CC[C@@H]3c4ccc(O)cc4CC[C@H]3[C@@H]1C[C@@H](O)C2=O,150%
2,C[C@]12CC[C@@H]3c4ccc(O)cc4CC[C@H]3[C@@H]1CCC2=O,108%
3,C[C@]12CC[C@@H]3c4ccc(O)cc4CC[C@H]3[C@@H]1C[C@@H](O)[C@@H]2O,118%
4,COc1ccc2c(c1OC)CC[C@@H]1[C@@H]2CC[C@]2(C)C(=O)CC[C@@H]12,63%
5,C[C@]12CC[C@@H]3c4cc(O)c(O)cc4CC[C@H]3[C@@H]1CCC2=O,92%
6,COc1c(O)ccc2c1CC[C@@H]1[C@@H]2CC[C@]2(C)C(=O)CC[C@@H]12,53%
7,CC(=O)[C@H]1CC[C@H]2[C@@H]3CCC4=CC(=O)CC[C@]4(C)[C@H]3CC[C@]12C,115%
